Data on eight compounds can be found in PubChem BioAssay.

The structures appear in SMILES notation. Activity calls are given as the source filed them.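 The calls were made as follows, unless noted: active = NADPH fluorescence slope more negative than the mean of all samples by about 3 SD, 99.7% confidence; inactive = the rest.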

Test [1] can be described thus: inhibitors of TNFa-induced NFkB p65 translocation, primary screen, imaging, HUVEC, MLSMR starter and 10KST1 sets (AID 438;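 active = inhibition above 20% together with a positive visual image hit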;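 also: compound added about 3h40 before a 20 min TNFalpha stimulation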;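 as to inhibition: signal is the nuclear over cytoplasmic p65 intensity ratio per well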). To be noted: HUVEC TNFa-induced p65 nuclear translocation; cell count: measured here: nuclei count (cytotoxicity indicator), at 2.08 µM; inhibition: at 2 µM, stronger effect = higher value, 0% TNFa-plus-vehicle, 100% no-TNFa wells.
Test [2] in a line: inhibitors of mutant huntingtin aggregation, primary screen, imaging, exon1htt(103Q)mCFP cells, high-content imaging (AID 483;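 active = visual image review flags a hit and inhibition of aggregation exceeds 20%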;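 also: compound exposure lasted 3 days before fixation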;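 as to nuclei count: percent of the per-plate median nuclei count of sample wells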). The settings on record: exon1htt(103Q)mCFP cell line, aggregate imaging, at 2 µM; inhibition of aggregation: stronger effect = higher value; nuclei count: measured here: cell count, toxicity.
Test [3] in a line: inhibitors of E-selectin induction by TNFa, primary screen, imaging, HUVEC, immunofluorescence, MLSMR starter and 10KST1 sets (AID 487;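 active = visually confirmed hit in the image check and inhibition above 20%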;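 as to inhibition: signal is fraction of cell area covered by stained E-selectin grains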;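 as to nuclei count: 100% = median nuclei count of all wells on the same plate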). The settings on record: HUVEC TNFalpha-induced E-selectin immunofluorescence imaging, at 2 µM; inhibition: stronger effect = higher value; nuclei count: measured here: cell number, toxicity.
In test [4] the target is Voltage-gated potassium channel subunit beta-2 (Rattus norvegicus) (UniProt P62483). The experiment in a line: KvBeta enzyme negative modulators, primary screen, biochemical, NADPH fluorescence (AID 622;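 active = fluorescence slope higher than the sample average by over 3 SD, cut at about -0.22 in these data, passing the limit was not always enough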;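 also: slope of raw intensity against log time taken from 70 to 1610 s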). The settings on record: recombinant KvBeta, 4-cyanobenzaldehyde reduction, at 10 µM, stronger effect = higher value.
Test [5] shares this target. In words: KvBeta positive modulators, primary screen, biochemical, NADPH fluorescence (AID 623).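 Also: fluorescence intensity change per second fitted from 20 to 320 s.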 To be noted: Recombinant KvBeta, NADPH fluorescence decrease slope, 10 min; at 10 µM; stronger effect = lower value.
The target of test [6] is Alpha-2C adrenergic receptor (Homo sapiens) (UniProt P18825). In words: modulators of alpha2C/GIRK thallium flux, primary screen, cell-based, HEK293 alpha2C/GIRK1/2 (AID 624;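 active = fluorescence slope after compound addition differing from the mean of all screened samples at 99.7% confidence, in either direction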;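 also: slope of fluorescence ratio to pre-addition baseline per second over 15 to 24 s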). The settings on record: thallium flux BTC fluorescence, at 10 µM, actives lie on both sides.
Test [7] can be described thus: inhibitors of Sendai virus-induced IRF3 signaling, primary screen, TLR/RLR signaling modifier project, cell-based, Sendai virus stimulus, luciferase, 10K MLSCN set (AID 602276;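 active = inhibition at or above 50% at 10 µM; inactive = inhibition below 50%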;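 also: firefly luciferase from ISG56 promoter only with Renilla not read in this screen; 0% = Sendai virus plus DMSO and 100% = medium plus DMSO without virus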). The settings on record: HEK293 RL24 IRF3 luciferase reporter, at 10 µM, stronger effect = higher value. On the technique in general: In a reporter assay the amount or activity of a reporter protein is the signal.

The nature of test [8]: inhibitors of poly I:C-induced TLR3 signaling, primary screen, cell-based, poly I:C stimulus, luciferase, 10K MLSCN set (AID 602277;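 active = inhibition of the reporter signal at or above 50%; inactive = inhibition below 50%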). To be noted: HEK293-TLR3 RL24 IRF3 luciferase reporter, at 10 µM, stronger effect = higher value.
For test [9], the target named is Muscarinic acetylcholine receptor M4 (Homo sapiens) (UniProt P08173). In words: compounds altering M4/GIRK thallium flux, either direction, primary screen, M4 allosteric agonist project, cell-based, HEK293 M4/GIRK, BTC-AM (AID 625;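 active = fluorescence slope after compound addition differing from the mean of all tested samples at 99.7% confidence, mostly higher but some lower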;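 also: thallium influx through GIRK channels coupled to M4 in HEK293 cells with BTC-AM dye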). To be noted: at 10 µM, actives lie on both sides. The method in brief:
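Material: M4/GIRK1/GIRK2 stable HEK293 cell line. Medium: pH 7.3 thallium assay buffer. Dosing: single compound concentration, 10 µM final. Schedule: 1 h dye loading, 2 min kinetic read. Measured by: kinetic fluorescence with BTC-AM dye. Read-out: post-addition slope, 15–24 s, of baseline-normalized fluorescence. Benchmarks: carbachol and DMSO controls.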

Test [10] is described as follows: inhibitors of larval lipid processing in zebrafish, primary screen, whole organism, PED6 fluorescence, gall bladder and intestine (AID 686;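 active = a full or partial loss of lipid-probe fluorescence in the fish gall bladder, intestine or both, judged by eye; inactive = no fluorescence loss, or compound toxic to the fish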;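 also: larvae 5 to 7 days old with five fish per well; signal comes from phospholipase A2 cleavage of quenched PED6 carried via bile; overnight exposure to compound and PED6 before scoring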). To be noted: Zebrafish larvae PED6 lipid processing, fluorescence scoring; screened at 20 µM (by protocol). A digest of the protocol:
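System: live zebrafish larvae aged 5-7 days, whole organism; measure: graded gall bladder and intestinal fluorescence inhibition per well; incubation: overnight exposure; reagent: ingested quenched lipid PED6 at 100 nM; signal: By-eye fluorescence microscopy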

Sequence of Alpha-2C adrenergic receptor (Homo sapiens) (P18825 whole entry, looked up): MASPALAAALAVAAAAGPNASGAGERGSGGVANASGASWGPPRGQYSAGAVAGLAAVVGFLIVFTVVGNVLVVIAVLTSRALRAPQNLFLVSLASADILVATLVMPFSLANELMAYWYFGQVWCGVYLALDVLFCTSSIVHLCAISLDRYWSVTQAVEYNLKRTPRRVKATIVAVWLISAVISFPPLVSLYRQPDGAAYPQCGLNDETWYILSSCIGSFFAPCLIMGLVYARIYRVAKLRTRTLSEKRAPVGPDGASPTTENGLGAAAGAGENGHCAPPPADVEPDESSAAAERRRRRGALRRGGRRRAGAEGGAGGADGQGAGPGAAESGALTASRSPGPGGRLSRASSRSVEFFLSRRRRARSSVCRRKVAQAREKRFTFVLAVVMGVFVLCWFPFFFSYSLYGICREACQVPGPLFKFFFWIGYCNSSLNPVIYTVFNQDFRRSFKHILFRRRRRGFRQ
Sequence of Voltage-gated potassium channel subunit beta-2 (Rattus norvegicus) (P62483 whole entry, looked up): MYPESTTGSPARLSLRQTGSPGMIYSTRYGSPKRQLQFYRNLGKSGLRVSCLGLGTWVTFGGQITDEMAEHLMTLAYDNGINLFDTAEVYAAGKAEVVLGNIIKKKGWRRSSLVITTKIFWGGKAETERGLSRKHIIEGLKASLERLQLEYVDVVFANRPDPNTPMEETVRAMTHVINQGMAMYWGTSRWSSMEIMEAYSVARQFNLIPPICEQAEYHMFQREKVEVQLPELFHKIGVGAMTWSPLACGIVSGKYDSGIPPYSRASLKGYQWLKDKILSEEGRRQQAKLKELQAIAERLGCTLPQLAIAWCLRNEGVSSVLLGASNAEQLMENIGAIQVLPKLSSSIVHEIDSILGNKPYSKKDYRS
Sequence of Muscarinic acetylcholine receptor M4 (Homo sapiens) (P08173 whole entry, looked up): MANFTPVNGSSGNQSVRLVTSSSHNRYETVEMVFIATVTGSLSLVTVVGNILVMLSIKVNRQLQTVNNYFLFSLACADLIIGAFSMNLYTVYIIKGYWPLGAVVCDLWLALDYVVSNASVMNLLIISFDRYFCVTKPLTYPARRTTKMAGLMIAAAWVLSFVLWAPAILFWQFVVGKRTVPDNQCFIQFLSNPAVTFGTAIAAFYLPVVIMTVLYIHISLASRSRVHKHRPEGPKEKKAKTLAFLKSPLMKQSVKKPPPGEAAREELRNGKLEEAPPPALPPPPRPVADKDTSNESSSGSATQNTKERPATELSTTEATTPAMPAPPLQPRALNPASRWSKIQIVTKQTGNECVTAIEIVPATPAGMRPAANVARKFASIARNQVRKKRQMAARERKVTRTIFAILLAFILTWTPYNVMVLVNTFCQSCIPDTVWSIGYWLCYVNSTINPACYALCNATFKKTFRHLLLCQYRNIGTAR

Usually inhibition stands for the change of the read-out against control, counted positive when it falls. For the compound `O=C(Nc1ccc2c(c1)OCO2)c1nn(-c2ccccc2)c(=O)c2ccccc12`, the cell count in [1] came out at 417. In addition, the inhibition was 7.1% (inactive) in test [1], 13.5% (inactive) in test [7] and 11.4% (inactive) in [8]. For the same compound, the inhibition of aggregation in [2] was -7.3% (inactive). Moreover, the nuclei count in test [2] was 93.9%; in test [3], 150%. Further, the fluorescence slope in test [4] is -0.621 (inactive). Moreover, in [5], the NADPH fluorescence slope is 2e-05 (inactive). Besides, the slope in [6] was 0.00664 (inactive).
As for `CCOC(=O)C1CCCN(C(=O)c2ccc3c(=O)n(CCOC)c(=S)[nH]c3c2)C1` (configuration not stated), in [1], the cell count was 417. For the same compound, the inhibition in test [1] is 3.9% (inactive); in test [3], 20.2% (inactive); in test [7], 6.16% (inactive); in test [8] it was -7.26% (inactive). Moreover, the inhibition of aggregation in test [2] is -2.5% (inactive). Besides, the figures for the nuclei count in test [2] and in test [3] were 81.3% and 91.8%, respectively. In addition, the fluorescence slope is -0.386 (inactive) in test [4] and 0.00594 (inactive) in [9]. Besides, the NADPH fluorescence slope in test [5] is -6.4e-05 (inactive).
For the compound `COc1ccc(C(=O)N2CCOCC2)cc1Br`, the cell count in test [1] was 406. The inhibition was -7.6% (inactive) in [1], -24.6% (inactive) in test [3], -0.192% (inactive) in test [7] and -3.39% (inactive) in test [8]. In addition, in test [2], the inhibition of aggregation was 5.4% (inactive). The figures for the nuclei count in test [2] and in test [3] were 90.8% and 108%, respectively. Further, the fluorescence slope in test [4] is -0.49 (inactive); in test [9] it was 0.0055 (inactive). Also, the NADPH fluorescence slope in [5] was 3.2e-05 (inactive).
For the compound `CCOC(=O)c1[nH]c(C)c(C(=O)Nc2ccc(C)c(Cl)c2)c1C`, the cell count in test [1] worked out at 661. Also, the inhibition in test [1] was 0.3% (inactive); in [3] it was -7.5% (inactive); in test [7], 11.7% (inactive); in [8] it was 11.2% (inactive). Moreover, in test [2], the inhibition of aggregation is -3.4% (inactive). For the same compound, the nuclei count in test [2] came to 97.4%; in test [3], 96.5%. Moreover, the results for the fluorescence slope in [4] and in test [9] were -0.446 (inactive) and 0.00769 (inactive), respectively. Also, in test [5], the NADPH fluorescence slope was 1.5e-05 (inactive).
As for `O=C(Nc1nc(-c2ccccc2)cs1)C1CCCO1` (configuration not stated), the cell count in test [1] was 440. The inhibition in test [1] is 9.4% (inactive); in test [7], -12.1% (inactive); in test [8], 98.1% (active). The inhibition of aggregation in [2] was -2.5% (inactive). For the same compound, the nuclei count in test [2] was 102%; in test [3], 156%. For the same compound, the fluorescence slope in [4] was -0.409 (inactive). Also, in test [5], the NADPH fluorescence slope is -5.9e-05 (inactive). Also, the slope in test [6] was 0.00563 (inactive). Moreover, the result in test [10] was inactive.
Regarding `Cc1cc(S(=O)(=O)N2CCN(c3ncccn3)CC2)ccc1-n1cnnn1`, the cell count in [1] stood at 402. For the same compound, the inhibition in test [1] was 7.9% (inactive); in [7] it was -6.32% (inactive); in test [8], 0.356% (inactive). Also, the inhibition of aggregation in test [2] is -13.8% (inactive). In addition, the results for the nuclei count in test [2] and in test [3] were 101% and 149%, respectively. The fluorescence slope in test [4] was -0.393 (inactive). In addition, in [5], the NADPH fluorescence slope is -1e-05 (inactive). Further, the slope in test [6] was 0.00528 (inactive). In addition, in test [10], the compound was called inactive.
For `COCCNC(=O)c1cc2c(-c3ccccc3F)nn(C)c2s1`, the cell count in test [1] was found to be 401. Moreover, the inhibition was -5.4% (inactive) in [1], -12.9% (inactive) in [3], 12.1% (inactive) in test [7] and -0.79% (inactive) in [8]. Further, in test [2], the inhibition of aggregation was -28.5% (inactive). In addition, the nuclei count turned out to be 96.8% in test [2] and 120% in [3]. Further, the fluorescence slope in [4] is -0.523 (inactive); in [9], 0.00439 (inactive). Besides, the NADPH fluorescence slope in test [5] was -3.7e-06 (inactive).
Regarding `CC1(C)NC(=O)N(CC(O)CN(Cc2ccccc2)Cc2ccccc2)C1=O` (configuration not stated), the cell count in [1] is 606. Further, the inhibition in [1] was 9.2% (inactive); in test [3], -13% (inactive); in test [7], 9.57% (inactive); in [8], 21.2% (inactive). Also, the inhibition of aggregation in test [2] was 14% (inactive). Further, the nuclei count in test [2] is 84.4%; in [3], 113%. For the same compound, the fluorescence slope was -0.299 (inactive) in [4] and 0.00564 (inactive) in [9]. For the same compound, the NADPH fluorescence slope in [5] was -4e-05 (inactive).
